Common to all, as to type: functional, organism-based
Experiment [1] concerns Plasmodium falciparum. Kind of experiment: Inhibition of Plasmodium falciparum AZ10011017 isolate in HRP2 ELISA. In general terms: In an ELISA, binding on a coated surface is turned into a signal by an enzyme label.
Experiment [2] deals with Plasmodium falciparum. Kind of experiment: Inhibition of Plasmodium falciparum in HRP2 ELISA. Summed up:
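Fresh P. falciparum clinical isolates from untreated patients with confirmed monoinfection, unfrozen, unwashed, not precultured, no serum added; 1.5% hematocrit in complete RPMI 1640 with 0.5% Albumax and 25 mg/liter gentamicin, tested in duplicate. Twofold serial dilutions, seven concentrations plus drug-free control, on predried plates; 72 h at 37.5°C under 5% CO2/5% O2/90% N2. Plates freeze-thawed twice, HRP2 sandwich ELISA at 450 nm; IC50 by nonlinear regression.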

The subject of experiment [3] is Plasmodium falciparum. Kind of experiment: Inhibition of Plasmodium falciparum AZ10011008 isolate in HRP2 ELISA. Summed up:
(§1)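 Fresh pre-treatment clinical P. falciparum isolates, unfrozen, unwashed and not precultured, in duplicate at 1.5% hematocrit in RPMI 1640 with 0.5% Albumax and 25 mg/liter gentamicin. Plates carried predried twofold dilutions, single or in an 8x8 checkerboard. Incubation was 72 h at 37.5°C in 5% CO2/5% O2/90% N2, then two freeze-thaws. HRP2 sandwich ELISA read at 450 nm; IC50 from nonlinear regression.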

For experiment [4], the system named is Plasmodium falciparum. Kind of experiment: Inhibition of Plasmodium falciparum AZ10011003 isolate in HRP2 ELISA. A digest of the protocol: as §1
In experiment [5] the test system is Plasmodium falciparum. Nature of the experiment: Inhibition of Plasmodium falciparum AZ10011022 isolate in HRP2 ELISA. A digest of the protocol:
as §1

In brackets after ≈: the same amount, converted by molar mass.

As for `C[C@H]1[C@@H](O)O[C@@H]2O[C@@]3(C)CC[C@H]4[C@H](C)CC[C@@H]1[C@@]24OO3` [ARTENIMOL], the IC50 (as a rule, the midpoint of a concentration-inhibition curve) in the experiment with Plasmodium falciparum [1] amounted to 0.00027 µg/mL (≈ 0.00095 µM); with Plasmodium falciparum [2], 0.00053 µg/mL (≈ 0.00186 µM); in the experiment on Plasmodium falciparum [3] it was 0.00091 µg/mL (≈ 0.0032 µM); with Plasmodium falciparum [4], 0.00024 µg/mL (≈ 0.000844 µM); in the experiment with Plasmodium falciparum [5] it was 0.00038 µg/mL (≈ 0.00134 µM). Also, in the experiment on Plasmodium falciparum [2], the IC90 (in general, the point of the concentration-response curve where the effect stands at 90%) amounted to 0.00143 µg/mL (≈ 0.00503 µM). In addition, the 99% effect concentration (IC99) – broadly, the point of the concentration-response curve where the effect stands at 99% – with Plasmodium falciparum [2] is 0.00228 µg/mL.

In the case of `CC[C@H]1OC(=O)[C@H](C)[C@@H](O[C@H]2C[C@@](C)(OC)[C@@H](O)[C@H](C)O2)[C@H](C)[C@@H](O[C@@H]2O[C@H](C)C[C@H](N(C)C)[C@H]2O)[C@](C)(O)C[C@@H](C)CN(C)[C@H](C)[C@@H](O)[C@]1(C)O` [AZITHROMYCIN], the IC50 with Plasmodium falciparum [1] came out at 1.98 µg/mL (≈ 2.64 µM); with Plasmodium falciparum [2], 2.57 µg/mL (≈ 3.43 µM); in the experiment with Plasmodium falciparum [3] it was 5.34 µg/mL (≈ 7.13 µM); with Plasmodium falciparum [4], 2.44 µg/mL (≈ 3.26 µM); in the experiment with Plasmodium falciparum [5], 2.19 µg/mL (≈ 2.92 µM). In the experiment on Plasmodium falciparum [2], this compound had a 90% effect concentration (IC90) of 13.3 µg/mL (≈ 17.8 µM). Further, the 99% effect level in the experiment on Plasmodium falciparum [2] (IC99) was put at 23.9 µg/mL.

As to `CCN(CC)CCCC(C)Nc1ccnc2cc(Cl)ccc12` (centres undefined) [CHLOROQUINE], in the experiment with Plasmodium falciparum [2], the IC90 turned out to be 0.13 µg/mL (≈ 0.405 µM) and it took 0.172 µg/mL to reach the 99% level (IC99).

In the experiment on Plasmodium falciparum [2], `OC(c1cc(C(F)(F)F)nc2c(C(F)(F)F)cccc12)C1CCCCN1` (centres undefined) [MEFLOQUINE] showed a 90% effect concentration (IC90) of 0.031 µg/mL (≈ 0.0819 µM) and an IC99 of 0.0467 µg/mL.

In the case of `C=C[C@H]1CN2CC[C@H]1C[C@H]2[C@H](O)c1ccnc2ccc(OC)cc12` [QUININE], the IC50 with Plasmodium falciparum [2] worked out at 0.0644 µg/mL (≈ 0.198 µM); with Plasmodium falciparum [3], 0.0828 µg/mL (≈ 0.255 µM); in the experiment on Plasmodium falciparum [4], 0.123 µg/mL (≈ 0.38 µM); with Plasmodium falciparum [5] it was 0.116 µg/mL (≈ 0.359 µM). In the experiment with Plasmodium falciparum [2], this compound had an IC90 of 0.173 µg/mL (≈ 0.533 µM). Besides, in the experiment with Plasmodium falciparum [2], the IC99 turned out to be 0.251 µg/mL.

The values are drawn from ChEMBL document CHEMBL1142189 (Antimicrob Agents Chemother, 2007).
